According to ChEMBL document CHEMBL1240503, “Design, synthesis and biological evaluation of new (E)- and (Z)-1,2,3-triaryl-2-propen-1-ones as selective COX-2 inhibitors” (Eur J Med Chem, 2010):

Target: T1, Prostaglandin G/H synthase 1 (Ovis aries, UniProt P05979)
T1 sequence (P05979 whole entry): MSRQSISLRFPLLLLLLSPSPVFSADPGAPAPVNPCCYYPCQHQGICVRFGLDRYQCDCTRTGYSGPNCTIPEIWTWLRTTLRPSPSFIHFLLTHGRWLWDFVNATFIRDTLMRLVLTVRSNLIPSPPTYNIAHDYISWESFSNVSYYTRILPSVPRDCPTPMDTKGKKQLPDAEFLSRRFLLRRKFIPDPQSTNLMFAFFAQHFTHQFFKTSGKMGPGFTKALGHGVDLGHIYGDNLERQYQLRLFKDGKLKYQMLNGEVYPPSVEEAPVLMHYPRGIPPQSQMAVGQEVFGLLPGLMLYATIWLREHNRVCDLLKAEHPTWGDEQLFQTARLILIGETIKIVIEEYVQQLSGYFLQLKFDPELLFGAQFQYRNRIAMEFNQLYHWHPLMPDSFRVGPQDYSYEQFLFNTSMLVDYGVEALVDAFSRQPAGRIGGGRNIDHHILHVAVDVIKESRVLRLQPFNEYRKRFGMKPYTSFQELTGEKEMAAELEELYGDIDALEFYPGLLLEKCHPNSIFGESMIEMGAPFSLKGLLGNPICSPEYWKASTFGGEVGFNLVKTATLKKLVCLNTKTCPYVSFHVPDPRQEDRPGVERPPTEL
Test: Inhibition of ovine COX1 by chemiluminescence assay
Procedure, shortened: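 Enzyme activity read as arachidonate-induced luminescence, taken as a real-time index of COX catalytic turnover; inhibition measured as loss of this luminescence signal.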

IC50 [µM]	Structure (SMILES)
18.4	COc1ccc(/C=C(\C(=O)c2ccc(S(C)(=O)=O)cc2)c2ccccc2)cc1
14.4	CS(=O)(=O)c1ccc(C(=O)/C(=C/c2ccc(O)cc2)c2ccccc2)cc1
12.4	CS(=O)(=O)c1ccc(C(=O)C(=Cc2ccncc2)c2ccccc2)cc1 (mixture of isomers)
14.3	CS(=O)(=O)c1ccc(C(=O)/C(=C\c2ccccc2)c2ccccc2)cc1
13.1	CS(=O)(=O)c1ccc(C(=O)/C(=C/c2cccs2)c2ccccc2)cc1
30.9	CS(=O)(=O)c1ccc(C(=O)/C(=C\c2ccc(F)cc2)c2ccccc2)cc1
10.4	Cc1ccc(/C=C(/C(=O)c2ccc(S(C)(=O)=O)cc2)c2ccccc2)cc1
13.3	CS(=O)(=O)c1ccc(C(=O)/C(=C/c2ccccc2)c2ccccc2)cc1
12.6	CS(=O)(=O)c1ccc(C(=O)/C(=C/c2ccc(F)cc2)c2ccccc2)cc1
10.7	COc1ccc(/C=C(/C(=O)c2ccc(S(C)(=O)=O)cc2)c2ccccc2)cc1
12.2	Cc1ccc(/C=C(\C(=O)c2ccc(S(C)(=O)=O)cc2)c2ccccc2)cc1
